# Screening data from PubChem BioAssay.
# Sampled rows, rich in hits. Any-hit rate of the full collection: about 4%.
# CHO parental Ca – ATP-evoked calcium signal inhibitors, parental CHO, primary screen, counter-screen for OX1R antagonist project, cell-based, fluorescence, Fluo-8 calcium dye; 330,000 tested, 0.63% active; parental CHO-K1, ATP-induced calcium, Fluo-8 fluorescence; AID 463079, 2010; inhibition, % at 5.6 µM;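 active = inhibition above that plate's mean sample inhibition plus 3 SD, cut at about 26% in these data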;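 also: 0% = ATP-challenged DMSO wells and 100% = DMSO wells without ATP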
#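 Material: parental CHO cells / Compound: single nominal dose of 5.6 µM per compound / Signal: Fluo-8 fluorescence / Replicates: singlicate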
# OX1R antag-1 – antagonists of human orexin 1 receptor (OX1R) | Orexin/Hypocretin receptor type 1 (Homo sapiens), O43613 | OX1R-expressing cells, FRET antagonist read-out | inhibition, % at 6.6 µM | 330,000 tested, 1.8% active | AID 485270, 2010; in the data active = inhibition mostly above about 38%, no sharp cut-off; inactive = mostly below about 40%;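 also: 0% = agonist challenge alone and 100% = reference antagonist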
# Target sequence (O43613 whole entry, looked up): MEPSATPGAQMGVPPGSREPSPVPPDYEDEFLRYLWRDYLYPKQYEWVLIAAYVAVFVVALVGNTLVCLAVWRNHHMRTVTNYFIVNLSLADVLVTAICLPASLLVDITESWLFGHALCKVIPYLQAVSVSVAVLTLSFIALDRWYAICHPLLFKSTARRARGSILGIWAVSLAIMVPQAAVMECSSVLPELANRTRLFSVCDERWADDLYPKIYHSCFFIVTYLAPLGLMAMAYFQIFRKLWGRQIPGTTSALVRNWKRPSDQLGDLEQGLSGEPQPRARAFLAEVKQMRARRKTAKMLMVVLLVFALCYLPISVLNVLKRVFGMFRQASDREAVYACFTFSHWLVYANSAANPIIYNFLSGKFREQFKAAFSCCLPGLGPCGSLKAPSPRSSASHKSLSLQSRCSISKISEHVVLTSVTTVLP
# TAAR1 antag – human TAAR1 antagonists, primary screen, Fluo-8 calcium fluorescence, CHO RD-HGA16 cells; 360,000 tested, 1.5% active; antagonist; AID 624466, 2012; inhibition, % at 3 µM; Trace amine-associated receptor 1 (Homo sapiens), Q96RJ0;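 active = inhibition above a per-plate cutoff, the mean inhibition of test compounds on that plate plus 3 SD, cut at about 49% in these data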;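 also: 0% = DMSO plus EC80 beta-PEA response and 100% = DMSO alone without agonist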
#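 Test system – hTAAR1-expressing CHO RD-HGA16 cells, Gα16-coupled · Reagent – β-PEA at EC80 concentration, post-compound challenge · Compound dosing – 3 µM, single point · Timing – 140 s kinetic read after compound, 140 s after agonist · Detection – Fluo-8 intracellular calcium dye fluorescence, real-time kinetic reads · Control set – DMSO and EC80 PEA controls · Repeats – n of 1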
# TAAR1 ag – human TAAR1 agonists, primary screen, Fluo-8 calcium fluorescence, CHO RD-HGA16 cells. Trace amine-associated receptor 1 (Homo sapiens), Q96RJ0. vehicle wells 0%, saturating PEA agonist 100%. activation, % at 3 µM. 360,000 tested, 0.99% active. AID 624467, 2012;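 active = activation above the mean activation of all test compounds in the run plus 3 SD, cut at about 38% in these data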
#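 System: CHO-derived RD-HGA16 cells with stable Gα16 and human TAAR1. Times: 17-24 h plating, Fluo-8 75 min 37 °C, 30 min RT. Measured by: calcium-sensitive Fluo-8 signal, excitation 470-495, emission 515-575 nm. Read-out basis: % activation relative to PEA EC100 response. Control set: DMSO and PEA EC100. Repeats: no replicates (n 1).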
# OX1R antag-2 – OX1R (HCRTR1) antagonists, primary screen, fluorescence, CHO/OX1R cells, Fluo-8 calcium, orexin A; Orexin/Hypocretin receptor type 1 (Homo sapiens), O43613; Fluo-8 calcium fluorescence; inhibition, % at 5 µM; 330,000 tested, 0.43% active; AID 434989, 2010;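 active = inhibition above its plate's threshold, mean inhibition of all tested compounds on the plate plus 3 SD, cut at about 37% in these data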;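 also: 0% = orexin A challenge wells and 100% = SB-334867-A antagonist wells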
# Numbers without * were called inactive; · = no result given.
SMILES,CHO parental Ca,OX1R antag-1,TAAR1 antag,TAAR1 ag,OX1R antag-2
CCCn1c(-c2cccs2)nc2nc3ccccc3nc21,-24.9,63.6*,1.7,16.0,-29.5
Cn1cccc1/C=C1\SC(=Nc2cccc(O)c2)NC1=O,-7.3,41.8*,12.3,5.5,-15.4
CCCCCCCCCCCCCCCC[n+]1cccc2ccccc21,89.4*,30.3,20.5,35.3,63.3*
COc1cccc(NC(=O)Cc2csc(NC(=O)Nc3ccccc3OC)n2)c1,15.5,5.8,56.0*,12.1,-21.9
Cn1ncc(Cl)c1C(=O)Nc1sc2c(c1C(N)=O)CCC2,-24.3,76.2*,-20.8,3.2,12.7
CC(Oc1ccc(Cl)cc1Cl)c1nc(-c2ccc(NC(=O)c3ccncc3)cc2)no1 (stereo not given),43.2*,15.1,16.8,23.6,8.2
Cc1cccc(-c2cc(C(=O)Nc3ccc4c(c3)OCCO4)c3ccccc3n2)c1,-6.7,21.3,44.9,8.1,-19.0
CN1CCCCC(NC(=O)c2ccccc2)C1=O (stereo not given),·,·,-7.1,1.8,·
CN(c1ccccc1)c1nc(-n2ccnc2)nc(-n2ccnc2)n1,-10.4,16.1,6.0,3.5,-23.3
CC(O)CN(CC(C)O)c1ccc2c(c1)Cc1cc([N+](=O)[O-])ccc1-2 (stereo not given),·,·,79.3*,92.9*,·
Cc1ccc(OCCCC(=O)Nc2ccc(Cl)c(S(=O)(=O)N3CCOCC3)c2)cc1,-7.9,1.8,32.6,3.3,22.6
CC(C)Cc1nnc(NC(=O)CN2C(=O)c3ccccc3C2=O)s1,-12.5,5.9,6.3,8.4,-16.5
Cc1ccc(C(=O)N(CCc2ccccc2)Cc2ccccc2)cc1S(=O)(=O)N1CCOCC1,·,·,40.3,7.6,·
COc1cccc(/C=C2\SC(=S)N(CCCC(=O)N(CCO)c3ccccc3)C2=O)c1,-24.1,18.4,48.7*,3.5,-14.9
Cc1ccc2c(c1)c(C)c(C)n2CC(O)Cn1nnc2ccccc21 (stereo not given),-21.6,63.3*,-8.4,3.3,-21.8
COC(=O)C1=CN(c2ccc(OC)cc2)C(N)=C(C#N)C1c1ccc(OC)cc1 (stereo not given),·,·,8.1,2.1,·
COc1ccccc1CN1CC(C(=O)NCCN(C)CCc2ccccc2)CCC1=O (stereo not given),-14.2,-1.7,-23.6,38.8*,-1.0
O=C(O)CCCCCn1c(SCC(=O)Nc2ccc(F)cc2)nc2ccsc2c1=O,-2.8,37.5,-11.7,-1.1,-13.8
O=S(=O)(NCCOCCNS(=O)(=O)c1ccccc1)c1ccccc1,-9.6,8.4,-10.4,6.3,-4.6
CC(C)(C)OC(=O)N1CCC2CCN(S(=O)(=O)c3ccccc3)CC21 (stereo not given),·,·,-14.2,0.4,·
O=C(OCn1ncc(Cl)c(Cl)c1=O)c1ccc(F)cc1,31.8*,10.1,·,·,27.4
Cc1ccc(C(=O)OCC(=O)N(CCc2ccccc2)Cc2ccccc2)cc1S(=O)(=O)N1CCOCC1,-3.9,31.8,50.0*,3.7,-1.9
Nc1ccc2c3c(cccc13)CC2,60.1*,12.8,32.5,17.7,70.7*
CC(c1cccs1)N(C)Cc1nc(CCc2ccccc2)no1 (stereo not given),-3.5,17.2,-16.7,0.9,-17.8
CC(C)CNC(=O)c1ccccc1NC(=O)c1ccccc1N(C)S(=O)(=O)c1ccccc1,-25.5,68.9*,8.9,5.0,-1.2
SMILES,CHO parental Ca,OX1R antag-1,TAAR1 antag,TAAR1 ag,OX1R antag-2
CCCCc1nnc(NC(=O)Cc2ccc(S(=O)(=O)N3CCOCC3)s2)s1,-7.7,2.1,5.3,0.9,-13.2
COc1cccc(NC(=O)CN(C)C(=O)c2cc(S(=O)(=O)N3CCCCCC3)ccc2OC)c1,-27.3,-0.9,9.4,6.0,-26.9
Cn1cc(Br)c(-c2cccc(NC(=O)CCCC(=O)O)c2)n1,-3.5,-2.2,-3.7,1.7,-7.3
CC(=O)Nc1ncc(Cc2cc(Cl)ccc2Cl)s1,-6.8,69.8*,-5.6,21.4,-21.7
Cc1ccc(C)c(N2CCN(C(=O)CCCn3ncn4c(cc5occc54)c3=O)CC2)c1,-31.9,9.1,-12.9,1.5,-35.9
COCCN1C(=O)/C(=C/c2ccc(OCc3ccc(C(=O)O)cc3)c(OC)c2)SC1=Nc1ccccc1,-4.4,23.7,72.9*,19.3,-5.8
O=C(N/N=C/c1cccnc1)c1cccc(NC(=O)c2ccccc2Cl)c1,-16.3,23.8,5.9,5.7,-9.3
CCOC(=O)C1=C(C)Nc2ccccc2N=C1NC(=O)C1CCN(C(=O)c2ccccc2C)CC1,-12.8,7.6,49.1*,10.0,-4.4
CCOc1ccc(C(=O)Nc2cccc(-n3cnnn3)c2)cc1OCC,-8.3,9.0,45.0,9.3,-5.5
Cc1c(NC(=O)c2ccc(N(C)S(C)(=O)=O)cc2)c(=O)n(-c2ccccc2)n1C,-3.5,13.1,1.9,5.0,8.3
OCCNc1nc(-c2ccccc2)nc2c1oc1ccccc12,-23.2,40.3*,-11.4,-0.2,-13.5
Cc1ccccc1NC(=O)C1CCCN1S(=O)(=O)c1cccc2cccnc12 (stereo not given),-0.4,42.9*,·,·,5.8
COc1ccc(CN(CCC(C)C)S(=O)(=O)c2ccccc2Br)c(OC)c1,-27.5,37.8*,15.2,5.0,41.7
CC(C)(C)c1ccc(C(=O)N2CCC2(C)C(=O)NCc2cccc3ccccc23)cc1 (stereo not given),·,·,-36.0,-0.8,·
Cc1cccc(C(=O)O/N=C2/CC3CCC2(C)C3(C)C)c1 (stereo not given),30.7*,12.6,-6.7,2.4,-36.6
O=C(CN1C2CCCC1CC(NC(=O)C1CCCCC1)C2)Nc1ccccc1C(F)(F)F (stereo not given),-5.8,42.0*,-4.3,1.8,1.5
CCCCn1c(N)c(N(CC(C)C)C(=O)c2ccc(Br)s2)c(=O)[nH]c1=O,-15.2,19.8,-31.3,2.9,-27.4
CC(C)CCN1C(=O)c2cccc3c(N)ccc(c23)C1=O,85.3*,35.0,78.1*,149.1*,91.2*
COc1ccc(C(=S)Nc2ccc(C)cc2)cc1,73.0*,22.9,9.8,0.0,5.2
CC(C)(C)C(Cn1ccnc1)NC(=O)c1ccc2nc(C3CC3)oc2c1 (stereo not given),-9.2,7.1,3.7,1.1,-11.2
CCCNC(=O)c1ccccc1NC(=O)c1ccccc1N(C)S(=O)(=O)c1ccccc1,-27.4,43.6,6.4,2.8,-15.0
CCOC(=O)c1[nH]c2ccc(OC)cc2c1NC(=O)CN1CCN(c2ccccn2)CC1,-3.9,22.0,·,·,-15.3
